The source made the active and inactive calls. The calls are words filed in the database; no cut-off is given here.
Tests used:
[1] = target: T1, Uncharacterized protein (Sus scrofa) (UniProt I3LIR5); assay: Inhibition of pig trehalase isolated from kidney using alpha,alpha'-trehalose as substrate at 2 mM after 10 to 30 mins by spectrophotometric analysis
T1 sequence (whole entry): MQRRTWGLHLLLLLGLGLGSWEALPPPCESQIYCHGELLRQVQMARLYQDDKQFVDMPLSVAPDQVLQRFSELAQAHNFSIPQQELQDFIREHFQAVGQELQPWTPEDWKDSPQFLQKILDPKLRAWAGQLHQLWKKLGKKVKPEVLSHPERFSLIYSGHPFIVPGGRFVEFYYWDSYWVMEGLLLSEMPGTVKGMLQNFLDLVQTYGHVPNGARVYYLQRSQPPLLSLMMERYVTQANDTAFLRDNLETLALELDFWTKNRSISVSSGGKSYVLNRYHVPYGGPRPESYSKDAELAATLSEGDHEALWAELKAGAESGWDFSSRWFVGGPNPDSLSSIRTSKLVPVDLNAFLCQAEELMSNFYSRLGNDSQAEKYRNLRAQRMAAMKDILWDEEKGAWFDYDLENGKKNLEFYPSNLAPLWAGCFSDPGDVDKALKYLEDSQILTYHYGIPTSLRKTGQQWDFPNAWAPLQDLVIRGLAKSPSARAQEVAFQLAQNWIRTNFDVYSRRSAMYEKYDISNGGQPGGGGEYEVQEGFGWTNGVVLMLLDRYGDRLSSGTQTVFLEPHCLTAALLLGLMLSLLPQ
Method in brief: (§1)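 Enzyme added to substrate with or without inhibitor in phosphate buffer (phosphate–citrate for α-/β-mannosidase and amyloglucosidase) at each enzyme's optimal pH; 10–30 min at 37 °C (55 °C amyloglucosidase), aiming at 10–20% conversion. Stopped with 1 M Na₂CO₃, A405; trehalase stopped by heating, GLC-Trinder added, A492. Ki from Lineweaver–Burk and double-reciprocal analysis, substrate near Km.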

[2] = target: T2, Lysosomal acid glucosylceramidase (Homo sapiens) (UniProt P04062); assay: Inhibition of human beta-glucocerebrosidase at 100 uM relative to control; details: values are per cent of control
T2 sequence (whole entry): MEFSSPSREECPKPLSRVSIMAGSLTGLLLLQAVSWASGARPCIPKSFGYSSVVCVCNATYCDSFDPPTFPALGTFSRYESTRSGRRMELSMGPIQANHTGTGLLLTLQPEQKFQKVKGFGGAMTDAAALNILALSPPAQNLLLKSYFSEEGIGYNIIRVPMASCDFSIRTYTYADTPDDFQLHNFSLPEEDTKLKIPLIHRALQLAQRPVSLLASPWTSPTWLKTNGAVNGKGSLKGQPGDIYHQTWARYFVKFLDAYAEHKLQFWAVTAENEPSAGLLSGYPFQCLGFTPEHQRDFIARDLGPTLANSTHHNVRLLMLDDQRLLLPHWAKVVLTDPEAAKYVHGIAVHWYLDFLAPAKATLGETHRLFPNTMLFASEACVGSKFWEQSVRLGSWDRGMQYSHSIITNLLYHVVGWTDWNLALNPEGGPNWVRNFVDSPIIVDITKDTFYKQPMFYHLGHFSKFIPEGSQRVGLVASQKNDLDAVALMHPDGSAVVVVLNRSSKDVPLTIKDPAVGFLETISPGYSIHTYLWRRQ

Aspergillus niger = assay: Inhibition of Aspergillus niger amyloglucosidase at 2 mM after 10 to 30 mins by spectrophotometric analysis; method in brief: as §1
[3] = target: Alpha-galactosidase (Coffea arabica) (UniProt Q42656); assay: Inhibition of green coffee alpha galactosidase at 2 mM after 10 to 30 mins by spectrophotometric analysis; method in brief: as §1
Alpha-galactosidase (Coffea arabica), sequence (Q42656 16-378 limits assumed): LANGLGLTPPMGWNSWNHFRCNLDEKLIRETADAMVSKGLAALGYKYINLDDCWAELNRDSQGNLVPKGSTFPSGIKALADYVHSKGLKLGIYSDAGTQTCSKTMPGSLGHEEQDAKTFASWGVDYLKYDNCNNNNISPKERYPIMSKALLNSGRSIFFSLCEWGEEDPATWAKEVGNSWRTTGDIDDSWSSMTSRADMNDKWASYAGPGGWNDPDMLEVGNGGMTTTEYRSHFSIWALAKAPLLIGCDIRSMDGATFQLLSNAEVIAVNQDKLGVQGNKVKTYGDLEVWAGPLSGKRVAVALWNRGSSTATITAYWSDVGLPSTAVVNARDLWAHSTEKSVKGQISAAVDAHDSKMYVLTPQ

Canavalia ensiformis = assay: Inhibition of jack bean alpha-mannosidase at 2 mM after 10 to 30 mins by spectrophotometric analysis; method in brief: as §1
[4] = Competitive inhibition of bovine beta-glucosidase isolated from liver after 10 to 30 mins by Lineweaver-Burk plot analysis; set-up: species or system Bos taurus; method in brief: as §1
Penicillium decumbens = assay: Inhibition of Penicillium decumbens naringinase at 2 mM after 10 to 30 mins by spectrophotometric analysis; method in brief: as §1
Helix pomatia = assay: Inhibition of Helix pomatia beta-mannosidase at 2 mM after 10 to 30 mins by spectrophotometric analysis; method in brief: as §1
Prunus dulcis = assay: Inhibition of almond beta-glucosidase at 2 mM after 10 to 30 mins by spectrophotometric analysis; method in brief: as §1
[5] = target: Beta-galactosidase (Escherichia coli) (UniProt Q8VNN2); assay: Inhibition of Escherichia coli beta galactosidase at 2 mM after 10 to 30 mins by spectrophotometric analysis; method in brief: as §1
Beta-galactosidase (Escherichia coli), sequence (Q8VNN2 whole entry, looked up): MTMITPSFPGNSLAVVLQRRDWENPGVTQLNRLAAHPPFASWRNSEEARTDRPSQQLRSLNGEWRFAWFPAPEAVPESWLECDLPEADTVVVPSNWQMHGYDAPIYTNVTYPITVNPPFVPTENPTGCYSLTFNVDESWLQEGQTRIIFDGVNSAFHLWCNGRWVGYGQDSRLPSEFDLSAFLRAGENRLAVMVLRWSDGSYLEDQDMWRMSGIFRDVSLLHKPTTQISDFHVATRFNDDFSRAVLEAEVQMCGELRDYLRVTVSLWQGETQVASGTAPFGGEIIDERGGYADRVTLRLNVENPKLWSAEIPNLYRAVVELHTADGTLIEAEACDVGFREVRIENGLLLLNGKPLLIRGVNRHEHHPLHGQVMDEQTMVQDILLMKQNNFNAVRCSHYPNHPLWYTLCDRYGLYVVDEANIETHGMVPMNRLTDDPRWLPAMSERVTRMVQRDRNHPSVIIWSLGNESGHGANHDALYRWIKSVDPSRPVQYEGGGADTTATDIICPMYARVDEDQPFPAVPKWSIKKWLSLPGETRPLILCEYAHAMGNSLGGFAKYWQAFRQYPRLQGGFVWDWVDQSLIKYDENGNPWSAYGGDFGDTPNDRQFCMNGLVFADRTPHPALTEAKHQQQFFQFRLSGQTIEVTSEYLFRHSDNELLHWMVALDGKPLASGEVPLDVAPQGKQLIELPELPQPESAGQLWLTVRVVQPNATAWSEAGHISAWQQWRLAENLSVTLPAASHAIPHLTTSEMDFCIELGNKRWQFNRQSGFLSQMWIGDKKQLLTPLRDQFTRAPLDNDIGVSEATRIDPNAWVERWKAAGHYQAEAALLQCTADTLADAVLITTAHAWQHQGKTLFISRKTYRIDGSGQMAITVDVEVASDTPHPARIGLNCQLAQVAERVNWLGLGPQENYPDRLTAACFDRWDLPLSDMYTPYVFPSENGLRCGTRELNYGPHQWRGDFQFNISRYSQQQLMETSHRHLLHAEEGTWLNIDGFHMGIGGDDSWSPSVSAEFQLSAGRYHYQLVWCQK

Saccharomyces cerevisiae [6] = assay: Inhibition of yeast alpha-glucosidase using at 2 mM after 10 to 30 mins by spectrophotometric analysis; method in brief: as §1
Saccharomyces cerevisiae [7] = assay: Inhibition of yeast isomaltase at 2 mM after 10 to 30 mins by spectrophotometric analysis; method in brief: as §1

Question: Which results are given for `CCCCCCCCCCCCSC1=N[C@H]2O[C@H](CO)[C@@H](O)[C@H](O)[C@H]2O1`?
Answer: inhibition [1]: inactive; residual activity [2]: 87%; inhibition (Aspergillus niger): inactive; inhibition [3]: inactive; inhibition (Canavalia ensiformis): inactive; Ki [4]: 73 µM; inhibition (Penicillium decumbens): inactive; inhibition (Helix pomatia): inactive; inhibition (Prunus dulcis): inactive; inhibition [5]: inactive; inhibition (Saccharomyces cerevisiae [6]): inactive; inhibition (Saccharomyces cerevisiae [7]): inactive

Question: Which inhibition [1] does the source give for `CCCCCCCSC1=N[C@H]2O[C@H](CO)[C@@H](O)[C@H](O)[C@H]2O1` here?
Answer: inactive

Question: And the residual activity [2]?
Answer: 91%

Question: What about the inhibition (Aspergillus niger) of the same compound?
Answer: inactive

Question: What about the inhibition [3] of the same compound?
Answer: inactive

Question: And the inhibition (Canavalia ensiformis)?
Answer: inactive

Question: What about the Ki [4] of the same compound?
Answer: 310 µM

Question: And the inhibition (Penicillium decumbens)?
Answer: inactive

Question: What about the inhibition (Helix pomatia) of the same compound?
Answer: inactive

Question: What about the inhibition (Prunus dulcis) of the same compound?
Answer: inactive

Question: What about the inhibition [5] of the same compound?
Answer: inactive

Question: What about the inhibition (Saccharomyces cerevisiae [6]) of the same compound?
Answer: inactive

Question: What about the inhibition (Saccharomyces cerevisiae [7]) of the same compound?
Answer: inactive

Question: Which results are given for `OC[C@H]1O[C@@H]2N=C(SCc3ccccc3)O[C@@H]2[C@@H](O)[C@@H]1O`?
Answer: inhibition [1]: inactive; residual activity [2]: 88%; inhibition (Aspergillus niger): inactive; inhibition [3]: inactive; inhibition (Canavalia ensiformis): inactive; Ki [4]: 210 µM; inhibition (Penicillium decumbens): inactive; inhibition (Helix pomatia): inactive; inhibition (Prunus dulcis): inactive; inhibition [5]: inactive; inhibition (Saccharomyces cerevisiae [6]): inactive; inhibition (Saccharomyces cerevisiae [7]): inactive

Question: For `C=CCSC1=N[C@H]2O[C@H](CO)[C@@H](O)[C@H](O)[C@H]2O1`, which inhibition [1] is on record?
Answer: inactive

Question: And the residual activity [2]?
Answer: 97%

Question: What about the inhibition (Aspergillus niger) of the same compound?
Answer: inactive

Question: What about the inhibition [3] of the same compound?
Answer: inactive

Question: What about the inhibition (Canavalia ensiformis) of the same compound?
Answer: inactive

Question: What about the Ki [4] of the same compound?
Answer: 220 µM

Question: And the inhibition (Penicillium decumbens)?
Answer: inactive

Question: And the inhibition (Helix pomatia)?
Answer: inactive

Question: What about the inhibition (Prunus dulcis) of the same compound?
Answer: inactive

Question: And the inhibition [5]?
Answer: inactive

Question: And the inhibition (Saccharomyces cerevisiae [6])?
Answer: inactive

Question: What about the inhibition (Saccharomyces cerevisiae [7]) of the same compound?
Answer: inactive

Question: With `CCCCCCCCSC1=N[C@H]2O[C@H](CO)[C@@H](O)[C@H](O)[C@H]2O1` as the compound, how does the inhibition [1] read?
Answer: inactive

Question: What about the residual activity [2] of the same compound?
Answer: 91%

Question: And the inhibition (Aspergillus niger)?
Answer: inactive

Question: What about the inhibition [3] of the same compound?
Answer: inactive

Question: What about the inhibition (Canavalia ensiformis) of the same compound?
Answer: inactive

Question: And the Ki [4]?
Answer: 280 µM

Question: What about the inhibition (Penicillium decumbens) of the same compound?
Answer: inactive

Question: And the inhibition (Helix pomatia)?
Answer: inactive

Question: And the inhibition (Prunus dulcis)?
Answer: inactive

Question: What about the inhibition [5] of the same compound?
Answer: inactive

Question: And the inhibition (Saccharomyces cerevisiae [6])?
Answer: inactive

Question: What about the inhibition (Saccharomyces cerevisiae [7]) of the same compound?
Answer: inactive

Question: Which results are given for `CCCCCCCCCCCCCCCCSC1=N[C@H]2O[C@H](CO)[C@@H](O)[C@H](O)[C@H]2O1`?
Answer: inhibition [1]: inactive; residual activity [2]: 86%; inhibition (Aspergillus niger): inactive; inhibition [3]: inactive; inhibition (Canavalia ensiformis): inactive; Ki [4]: 52 µM; inhibition (Penicillium decumbens): inactive; inhibition (Helix pomatia): inactive; inhibition (Prunus dulcis): inactive; inhibition [5]: inactive; inhibition (Saccharomyces cerevisiae [6]): inactive; inhibition (Saccharomyces cerevisiae [7]): inactive

Question: With `O=C(NCCCCCCSC1=N[C@H]2O[C@H](CO)[C@@H](O)[C@H](O)[C@H]2O1)C12CC3CC(CC(C3)C1)C2` as the compound, how does the inhibition [1] read?
Answer: inactive

Question: What about the residual activity [2] of the same compound?
Answer: 91%

Question: And the inhibition (Aspergillus niger)?
Answer: inactive

Question: And the inhibition [3]?
Answer: inactive

Question: And the inhibition (Canavalia ensiformis)?
Answer: inactive

Question: What about the Ki [4] of the same compound?
Answer: 230 µM

Question: What about the inhibition (Penicillium decumbens) of the same compound?
Answer: inactive

Question: And the inhibition (Helix pomatia)?
Answer: inactive

Question: And the inhibition (Prunus dulcis)?
Answer: inactive

Question: And the inhibition [5]?
Answer: inactive

Question: And the inhibition (Saccharomyces cerevisiae [6])?
Answer: inactive

Question: And the inhibition (Saccharomyces cerevisiae [7])?
Answer: inactive

Question: What does the source list for `CCCCSC1=N[C@H]2O[C@H](CO)[C@@H](O)[C@H](O)[C@H]2O1`?
Answer: inhibition [1]: inactive; residual activity [2]: 92%; inhibition (Aspergillus niger): inactive; inhibition [3]: inactive; inhibition (Canavalia ensiformis): inactive; Ki [4]: 580 µM; inhibition (Penicillium decumbens): inactive; inhibition (Helix pomatia): inactive; inhibition (Prunus dulcis): inactive; inhibition [5]: inactive; inhibition (Saccharomyces cerevisiae [6]): inactive; inhibition (Saccharomyces cerevisiae [7]): inactive
